From ChEMBL document CHEMBL4177770, “Discovery of MK-6169, a Potent Pan-Genotype Hepatitis C Virus NS5A Inhibitor with Optimized Activity against Common Resistance-Associated Substitutions” (J Med Chem, 2018)
Changes are numbered by the printed parent chain.

Key:
[1] = biological target: T1, Nonstructural protein 5A (Hepatitis C virus) (UniProt Q5L478); test: Inhibition of NS5A A92T mutant in HCV genotype 1b infected in HuH7 replicon cells assessed as decrease in viral replication after 3 days by RT-PCR method; assay type: cell-based; details: Hepatitis C virus subtype 1b
T1 sequence (whole entry): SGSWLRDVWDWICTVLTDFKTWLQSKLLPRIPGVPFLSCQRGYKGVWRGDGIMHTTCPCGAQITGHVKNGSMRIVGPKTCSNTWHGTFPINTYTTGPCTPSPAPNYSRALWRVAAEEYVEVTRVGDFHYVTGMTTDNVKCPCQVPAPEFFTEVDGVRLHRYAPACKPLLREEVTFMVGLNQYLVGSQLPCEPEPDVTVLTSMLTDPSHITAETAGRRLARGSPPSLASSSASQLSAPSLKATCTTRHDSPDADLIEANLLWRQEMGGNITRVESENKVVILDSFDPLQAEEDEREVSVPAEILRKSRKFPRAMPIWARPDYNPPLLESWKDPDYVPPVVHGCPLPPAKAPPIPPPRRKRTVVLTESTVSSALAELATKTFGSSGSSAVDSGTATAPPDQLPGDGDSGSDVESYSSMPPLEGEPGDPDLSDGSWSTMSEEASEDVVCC

[2] = Resistance ratio of EC90 for NS5A A146S mutant in HCV genotype 2b infected in HuH7 replicon cells to EC90 for NS5A in HCV genotype 1a infected in HuH7 replicon cells; assay type: cell-based
[3] = Drug level in Wistar Han rat at 10 mg/kg, po measured at 24 hrs by LC/MS method; assay type: ADME, organism-based; details: in vivo, read-out: Drug uptake
Procedure, shortened: (§1)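 Male Wistar Han rats, two per dosing group, dosed orally at 10 mg/kg in 10% TWEEN. Plasma was separated from collected blood by centrifugation and analysed by LC/MS.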

[4] = Resistance ratio of EC90 for NS5A P32L mutant in HCV genotype 4a infected in HuH7 replicon cells to EC90 for NS5A in HCV genotype 1a infected in HuH7 replicon cells; assay type: cell-based
[5] = biological target: T1, Nonstructural protein 5A (Hepatitis C virus); test: Inhibition of NS5A P32L mutant in HCV genotype 4a infected in HuH7 replicon cells assessed as decrease in viral replication after 3 days by RT-PCR method; assay type: cell-based; details: Hepatitis C virus subtype 4a
[6] = Cmax in Wistar Han rat at 100 mg/kg, po by LC/MS method; assay type: ADME, organism-based; parameters: dose 100 mg/kg, route oral; details: in vivo
Procedure, shortened: (§2)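 Single rising oral dose study in fed male Wistar Han rats, dosed PO in 10% TWEEN at the indicated doses. Plasma was obtained by centrifuging the blood, and compound levels were determined by LC/MS.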

[7] = test system: T2, Nonstructural protein 5A (Hepatitis C virus), Q5L478 [Y93N]; test: Inhibition of NS5A Y93N mutant in HCV genotype 1a infected in HuH7 replicon cells assessed as decrease in viral replication after 3 days by RT-PCR method; assay type: cell-based; details: Hepatitis C virus subtype 1a
T2 sequence (whole entry): T1 sequence (whole entry) with Y93N

[8] = MRT in Wistar Han rat at 300 mg/kg, po by LC/MS method; assay type: ADME, organism-based; details: in vivo; procedure, shortened: as §2
[9] = biological target: T1, Nonstructural protein 5A (Hepatitis C virus); test: Inhibition of NS5A L31M mutant in HCV genotype 1b infected in HuH7 replicon cells assessed as decrease in viral replication after 3 days by RT-PCR method; assay type: cell-based; details: Hepatitis C virus subtype 1b
[10] = Resistance ratio of EC90 for NS3 D168Y mutant in HCV genotype 1b infected in HuH7 replicon cells to EC90 for NS5A in HCV genotype 1a infected in HuH7 replicon cells
[11] = biological target: T1, Nonstructural protein 5A (Hepatitis C virus); test: Inhibition of NS5A A92P mutant in HCV genotype 1a infected in HuH7 replicon cells assessed as decrease in viral replication after 3 days by RT-PCR method; assay type: cell-based; details: Hepatitis C virus subtype 1a
[12] = biological target: T1, Nonstructural protein 5A (Hepatitis C virus); test: Inhibition of NS5A L31V mutant in HCV genotype 1a infected in HuH7 replicon cells assessed as decrease in viral replication after 3 days by RT-PCR method; assay type: cell-based; details: Hepatitis C virus subtype 1a
[13] = Resistance ratio of EC90 for NS5A L31F mutant in HCV genotype 3a infected in HuH7 replicon cells to EC90 for NS5A in HCV genotype 1a infected in HuH7 replicon cells; assay type: cell-based
[14] = test system: Hepatitis C virus subtype 1a; test: Resistance ratio of EC90 for NS5A A92P mutant in HCV genotype 1a infected in HuH7 replicon cells to EC90 for NS5A in HCV genotype 1a infected in HuH7 replicon cells; assay type: cell-based
[15] = Half life in Wistar Han rat at 2 mg/kg, iv by LC/MS method; assay type: ADME, organism-based; details: in vivo
Procedure, shortened: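 Male Wistar Han rats, two per group, dosed IV at 2 mg/kg in 60% PEG200. Plasma was obtained by centrifuging the blood, and compound concentrations were measured by LC/MS.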

[16] = biological target: T1, Nonstructural protein 5A (Hepatitis C virus); test: Inhibition of NS5A M28T mutant in HCV genotype 1a infected in HuH7 replicon cells assessed as decrease in viral replication after 3 days by RT-PCR method; assay type: cell-based; details: Hepatitis C virus subtype 1a
[17] = AUC in Wistar Han rat at 10 mg/kg, po by LC/MS method; assay type: ADME, organism-based; details: in vivo; procedure, shortened: as §1
[18] = biological target: T1, Nonstructural protein 5A (Hepatitis C virus); test: Inhibition of NS5A M31V mutant in HCV genotype 2b infected in HuH7 replicon cells assessed as decrease in viral replication after 3 days by RT-PCR method; assay type: cell-based; details: Hepatitis C virus subtype 2b
[19] = Half life in Beagle dog at 1 mg/kg, iv by LC/MS method; assay type: ADME, organism-based, Canis lupus familiaris; details: in vivo
Procedure, shortened: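 Beagle dogs, two animals per group, dosed IV at 1 mg/kg in 60% PEG200. Plasma was prepared from collected blood by centrifugation, and compound was quantified by LC/MS.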

[20] = test system: Hepatitis C virus subtype 1a; test: Resistance ratio of EC90 for NS5A M28T mutant in HCV genotype 1a infected in HuH7 replicon cells to EC90 for NS5A in HCV genotype 1a infected in HuH7 replicon cells; assay type: cell-based
[21] = biological target: T1, Nonstructural protein 5A (Hepatitis C virus); test: Inhibition of NS5A D168Y mutant in HCV genotype 1b infected in HuH7 replicon cells assessed as decrease in viral replication after 3 days by RT-PCR method; assay type: cell-based; details: Hepatitis C virus subtype 1b
[22] = Resistance ratio of EC90 for NS5A L28M/Y93H double mutant in HCV genotype 1b infected in HuH7 replicon cells to EC90 for NS5A in HCV genotype 1a infected in HuH7 replicon cells; assay type: cell-based

`COC(=O)N[C@H](C(=O)N1CCC[C@H]1c1ncc(-c2cc(F)c3c(c2)O[C@@H](c2ccc(C4CC4)s2)n2c-3cc3cc(-c4cnc([C@@H]5CCCN5C(=O)[C@@H](NC(=O)OC)[C@@H]5CCOC(C)(C)C5)[nH]4)ccc32)[nH]1)C(C)C` showed an EC90 [1] of 3.9 pM, a Ratio [2] of 1 and a concentration at 24 h [3] of 3 to 11 nM. The Ratio [4] was 1, the EC90 [5] was 4.4 pM and the Cmax [6] was 760 nM. It also gave an EC90 [7] of 69 pM, an MRT [8] of 10.7 h and an EC90 [9] of 1.6 pM. The Ratio [10] was < 1, the EC90 [11] was 0.14 pM and the EC90 [12] was 4.3 pM. The Ratio [13] was 69, the Ratio [14] was < 1 and the half-life [15] was 5.4 h. For the same compound, the EC90 [16] was 2 pM, the AUC [17] was 0.95 to 1.65 µM·h and the EC90 [18] was 19 pM. For the same compound, the half-life [19] was 5.8 h, the Ratio [20] was < 1 and the EC90 [21] was 1.8 pM. It also gave a Ratio [22] of 15.
